As usually defined, the EC50 is the midpoint of the concentration-response curve. Lower therefore signals greater potency.

Structures are written as SMILES.

The target in assay [1] is GluN2D ligand-binding domain (Rattus norvegicus, UniProt Q62645, DEL565-685). Nature of the assay: X-ray crystallography. The settings on record: co-crystal with 10 mM ligand; D1-D2 cleft.
Assay [2] addresses GluN1/GluN2D NMDA receptor (Rattus norvegicus, UniProt P35439+Q62645). Nature of the assay: EC50 of agonist response. The class given is cell-based. The method, boiled down: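 Xenopus laevis oocytes injected with 5-10 ng cRNA (GluN1:GluN2 ratio 1:2), stored at 15°C, recorded 2-4 days later at 23°C. Two-electrode voltage clamp at -30 to -60 mV in pH 7.4 HEPES bath with Ba2+ and 30 μM glycine. Concentration-response curves fitted per oocyte with a Hill equation to give EC50 and Hill coefficient.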

Sequence of GluN2D ligand-binding domain (Q62645 424-564, stated change not applied): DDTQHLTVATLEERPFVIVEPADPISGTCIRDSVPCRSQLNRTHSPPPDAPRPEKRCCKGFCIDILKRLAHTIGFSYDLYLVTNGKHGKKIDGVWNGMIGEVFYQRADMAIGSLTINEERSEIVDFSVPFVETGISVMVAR
Sequence of GluN2D ligand-binding domain (Q62645 686-827, stated change not applied): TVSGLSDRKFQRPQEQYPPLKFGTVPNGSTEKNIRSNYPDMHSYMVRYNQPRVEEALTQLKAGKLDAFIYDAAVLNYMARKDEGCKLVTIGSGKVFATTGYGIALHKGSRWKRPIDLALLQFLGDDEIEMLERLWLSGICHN
Sequence of GluN1/GluN2D NMDA receptor (Q62645 28-1323, other chains not shown): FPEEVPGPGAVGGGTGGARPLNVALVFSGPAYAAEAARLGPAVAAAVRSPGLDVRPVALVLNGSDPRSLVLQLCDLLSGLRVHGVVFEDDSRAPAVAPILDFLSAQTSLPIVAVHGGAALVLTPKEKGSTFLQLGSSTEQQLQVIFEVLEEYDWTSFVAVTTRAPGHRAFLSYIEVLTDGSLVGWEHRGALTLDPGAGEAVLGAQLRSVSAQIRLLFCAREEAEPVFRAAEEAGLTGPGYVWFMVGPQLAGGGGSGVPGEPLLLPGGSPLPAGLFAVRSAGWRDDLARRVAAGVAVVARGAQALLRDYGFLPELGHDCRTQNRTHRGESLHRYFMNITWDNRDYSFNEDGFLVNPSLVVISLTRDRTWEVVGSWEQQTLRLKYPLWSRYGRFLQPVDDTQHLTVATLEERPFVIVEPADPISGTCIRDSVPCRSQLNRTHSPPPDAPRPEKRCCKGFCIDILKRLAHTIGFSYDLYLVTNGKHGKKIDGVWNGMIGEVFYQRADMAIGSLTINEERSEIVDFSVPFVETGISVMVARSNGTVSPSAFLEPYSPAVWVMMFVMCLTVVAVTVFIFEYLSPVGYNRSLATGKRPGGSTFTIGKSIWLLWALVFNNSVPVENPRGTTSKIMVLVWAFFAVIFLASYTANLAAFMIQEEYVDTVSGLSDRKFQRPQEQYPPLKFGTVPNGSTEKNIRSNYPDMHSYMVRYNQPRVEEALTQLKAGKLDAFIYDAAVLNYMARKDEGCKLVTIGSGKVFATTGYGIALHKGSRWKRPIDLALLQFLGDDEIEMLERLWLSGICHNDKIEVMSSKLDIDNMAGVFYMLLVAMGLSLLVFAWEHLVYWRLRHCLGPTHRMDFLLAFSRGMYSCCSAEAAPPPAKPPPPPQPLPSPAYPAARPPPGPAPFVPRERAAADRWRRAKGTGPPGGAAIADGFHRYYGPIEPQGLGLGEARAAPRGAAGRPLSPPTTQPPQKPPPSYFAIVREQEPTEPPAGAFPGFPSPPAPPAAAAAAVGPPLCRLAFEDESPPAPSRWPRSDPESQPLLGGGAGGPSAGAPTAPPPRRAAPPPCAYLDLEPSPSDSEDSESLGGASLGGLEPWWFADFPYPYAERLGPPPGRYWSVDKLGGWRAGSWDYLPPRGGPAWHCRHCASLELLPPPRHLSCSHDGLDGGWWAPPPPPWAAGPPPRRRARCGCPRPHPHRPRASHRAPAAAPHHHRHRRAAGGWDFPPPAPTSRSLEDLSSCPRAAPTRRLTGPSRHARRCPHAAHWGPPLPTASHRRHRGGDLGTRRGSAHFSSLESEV

`N[C@@H](CC(=O)O)C(=O)O` [L-aspartate]: in assay [1], the X-ray crystallography entry was “GluN2D ligand-binding domain structures in complex with D- and L-glutamate, L-aspartate, and NMDA”. In assay [2], this molecule came in with an EC50 of 5 µM. For `N[C@H](CCC(=O)O)C(=O)O` [D-glutamate], the X-ray crystallography result in assay [1] was “GluN2D ligand-binding domain structures in complex with D- and L-glutamate, L-aspartate, and NMDA”. As to `N[C@@H](CCC(=O)O)C(=O)O` [L-glutamate], the X-ray crystallography result in assay [1] is “GluN2D ligand-binding domain structures in complex with D- and L-glutamate, L-aspartate, and NMDA”.

The values above are taken from PMC3302728 (Nature Communications, 2011).
